# High-throughput results deposited in PubChem BioAssay by several laboratories.
# Most compounds without a hit are left out; they make up all but 1.3% or so of the library.
# G6PDH CS: counter-screen for G6PDH assay hits: L. mesenteroides G6PDH inhibition; 200,000 compounds, 0.12% hits; Purified L. mesenteroides G6PDH, diaphorase/resazurin coupled fluorescence, 45 min; AID 1020; inhibition, % at 5 µM; in the data active means inhibition above about 50%
# Diaph inh CS: diaphorase inhibition or chemical oxidation counter-screen; diaphorase resazurin-to-resorufin fluorescence, NADH, 16 min; bacterial (C. kluyveri) enzyme, not human; inhibition, % at 20 µM; 190,000 compounds, 0.69% hits; AID 1217;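 active means primary screen inhibition at 20 µM above a set limit, cut at about 50% in these data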;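 further: plate controls were DMSO with full reaction for no effect and wells lacking NADH for full effect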
#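 controls = No-NADH positive control and DMSO neutral control | system = Clostridium kluyveri diaphorase enzyme | timing = reaction incubation of 16 min at room temperature | signal = resorufin fluorescence 544/590 nm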
# PfGluPho inh: PfG6PD (Plasmodium falciparum) enzyme inhibition | PfGluPho enzyme, NADPH resazurin-diaphorase fluorescence | inhibition, % at 20 µM | 350,000 compounds, 0.78% hits | AID 504690;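 active means inhibition reaching at least a set limit at 20 µM in the primary screen, cut at about 59% in these data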;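 further: 0% = DMSO wells with substrate and 100% = DMSO wells lacking glucose-6-phosphate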
# TbHK1 inh: blocks Trypanosoma brucei hexokinase 1 activity. recombinant TbHK1, G6PDH-coupled NADH A340. inhibition, % at 10 µM. 220,000 compounds, 0.11% hits;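 active means inhibition of 50% or more in the single-dose primary screen; inactive means inhibition below 50%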
# HKDC1 inhibitor: blocks human hexokinase HKDC1 activity; Q2TB90; recombinant HKDC1, G6PDH/diaphorase resazurin coupled fluorescence; inhibition, % at 20 µM; 340,000 compounds, 0.16% hits;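 active means inhibition above about 35% when tested at 20 µM, limit read from the data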;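 further: plate controls were DMSO wells with enzyme for no effect and DMSO wells lacking enzyme for full effect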
#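 Material – in-house recombinant HK5 (HKDC1) enzyme · Quantity – HKDC1 at 5 µg/mL · Buffer or medium – pH 8.0 Tris buffer with 10 mM MgCl2 · Reagent – glucose with 1 mM ATP · Dosing – single 20 µM dose · Times – reaction time 90 min, room temperature, protected from light · Technique – resorufin fluorescence at 613 nm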
# PfGluPho conf: PfG6PD inhibition, single-dose confirmed | shares compounds with PfGluPho inh | recombinant PfGluPho, NADPH-diaphorase-resazurin fluorescence | inhibition, % at 20 µM | 2,400 compounds, 34% hits | AID 504753;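 active means inhibition of at least 50% at 20 µM in any single replicate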;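 further: 0% = DMSO with substrate and 100% = DMSO lacking glucose-6-phosphate substrate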
# Diaphorase 10uM: counter-screen for P. falciparum G6PD inhibitors: diaphorase inhibitors, oxidizers; shares compounds with PfGluPho inh; diaphorase-coupled resazurin reduction, fluorescence, NADPH 10 uM; 820 compounds, 39% hits; inhibition, % at 20 µM;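 active means average inhibition reaching 50% or more with the compound at 20 µM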;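 further: resorufin red fluorescence formed as diaphorase reduces resazurin using NADPH; 0% = DMSO with enzyme and 100% = DMSO without enzyme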
# Diaphorase 30uM: counter-screen for P. falciparum G6PD inhibitors: diaphorase inhibitors, oxidizers; shares compounds with PfGluPho inh; Diaphorase/resazurin coupled assay, resorufin fluorescence, 30 uM NADPH; inhibition, % at 20 µM; 820 compounds, 29% hits; AID 504863;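 active means inhibition averaging 50% or more, tested at 20 µM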;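 further: 0% = DMSO with enzyme and 100% = DMSO wells lacking diaphorase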
# Numbers without * were called inactive; nt = not tested or not shown.
SMILES,G6PDH CS,Diaph inh CS,PfGluPho inh,TbHK1 inh,HKDC1 inhibitor,PfGluPho conf,others
COC(=O)Cn1c(=NC(=O)CSCC(=O)Nc2cc(C)on2)sc2cc(C(=O)OC)ccc21,7,-6,5,4,-4,nt,
O=C(Cn1sc2ccccc2c1=O)Nc1ccc(F)cc1,nt,nt,125*,nt,nt,106*,Diaphorase 10uM=-13;Diaphorase 30uM=15
O=C(CN1C(=O)C2C3C=CC(C3)C2C1=O)OCC(=O)c1ccc([N+](=O)[O-])cc1 (centres undefined),nt,nt,59*,nt,-4,60*,Diaphorase 10uM=-1;Diaphorase 30uM=-4
O=S(=O)(NCc1csc(-c2ccccc2)n1)c1ccc(Cl)s1,18,5,99*,6,1,48*,Diaphorase 10uM=43;Diaphorase 30uM=41
O=C(CNC(=O)c1ccco1)OCC(=O)c1ccc([N+](=O)[O-])cc1,nt,nt,63*,nt,-1,66*,Diaphorase 10uM=-5;Diaphorase 30uM=-4
CCOC(=O)C1=NN(c2ccc([N+](=O)[O-])cc2)CC1C(=O)OC (centres undefined),-5,1,38,-21,-6,nt,
Cc1cccc(NC(=O)CSc2nnc(-c3ccco3)c(-c3ccco3)n2)c1C,26,45,61*,-2,17,11,
Cc1cccc(Nc2n[nH]c(=S)s2)c1C,-1,26,55,-3,20,nt,
Cn1c(C(=O)Nc2ccc3c(c2)OCCO3)cc2sccc21,-5,13,66*,-6,-6,18,
CCc1c(C(=O)Nc2cc(C(=O)OC)ccc2C)csc1C,nt,nt,11,nt,-7,nt,
Cc1nnc(N/N=C/c2cc(C)n(-c3ccc(F)cc3)c2C)n1N,13,36,78*,7,-9,45,
S=C(Nc1ccccc1)Nc1nc2ccccc2n1CCOc1ccccc1,0,9,3,-8,-32,nt,
COc1ccc(CN(C)CC(=O)Nc2cccc3ccccc23)cc1F,nt,nt,-9,nt,-4,nt,
CSc1cccc(NC(=S)NC(=O)c2cccnc2)c1,nt,nt,-10,nt,1,nt,
CCOc1ccc(Nc2nc3cc(S(=O)(=O)N(CC)CC)ccc3o2)cc1,6,8,62*,-4,-8,18,
Cc1cccc(N(CC(=O)N/N=C/c2cc([N+](=O)[O-])ccc2Cl)S(C)(=O)=O)c1C,4,19,123*,-3,-1,82*,Diaphorase 10uM=79*;Diaphorase 30uM=71*
COc1ccc(NC(=O)N2CCC(C(=O)c3ccc4c(c3)OCCO4)CC2)cc1,nt,nt,2,nt,-3,nt,
